Results: ChEMBL document CHEMBL2203189, “Synthesis and pharmacology of 1-alkyl-3-(1-naphthoyl)indoles: steric and electronic effects of 4- and 8-halogenated naphthoyl substituents” (Bioorg Med Chem, 2012)
The source made the active and inactive calls. No cut-off for these calls is given here.

What was measured:
[1] = molecular target: Cannabinoid receptor 1 (Homo sapiens, UniProt P21554); assay: Displacement of [3H]CP55940 from human CB1 receptor expressed in HEK293 cells after 1 hr by liquid scintillation spectrophotometry; type: cell-based
In short: (§1)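 Membranes (50 µg) from HEK-293 cells stably expressing human CB1, cultured in DMEM/10% FBS. Incubated with 0.5 nM [3H]CP55,940 and test compound at 1 nM–10 µM in buffer with BSA (5 mg/mL), 1 h at 30 °C. Nonspecific binding defined with excess unlabelled CP55,940. Filtered through GF/B, then scintillation counting.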

[2] = molecular target: Cannabinoid receptor 2 (Homo sapiens, UniProt P34972); assay: Displacement of [3H]CP55940 from human CB2 receptor expressed in CHO cells after 1 hr by liquid scintillation spectrophotometry; type: cell-based
In short: as §1, with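 “CHO” for “HEK-293”, “CB2,” for “CB1,”, “fetal calf serum.” for “FBS.”, “µM” for “µM in buffer”, “GF/B filtration,” for “Filtered through GF/B,”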

[3] = species: Homo sapiens; assay: Selectivity ratio of Ki for human CB1 receptor to Ki for human CB2 receptor
[4] = tested on: Mus musculus; assay: Locomotor activity in Harlan ICR mouse assessed as inhibition of activity level at […], iv from 5 to 15 mins by spontaneous locomotor activity test relative to vehicle treated control; type: functional
[5] = tested on: Mus musculus; assay: Antinociceptive activity in Harlan ICR mouse assessed as latency to heat-induced tail flicking at […], iv at 20 mins relative to control; type: functional
[6] = tested on: Mus musculus; assay: Hypothermic activity in Harlan ICR mouse assessed as change in rectal temperature at […], iv at 30 mins; type: functional
[7] = tested on: Mus musculus; assay: Induction of catalepsy in Harlan ICR mouse at […], iv at 40 mins measured for 5 mins by ring immobility test; type: functional
[8] = tested on: Mus musculus; assay: Locomotor activity in Harlan ICR mouse assessed as inhibition of activity level at 91 umol/kg, iv from 5 to 15 mins by spontaneous locomotor activity test relative to vehicle treated control; type: functional
In short: (§2)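 Male ICR mice, n = 6 per dose, single probe dose iv in emulphor–ethanol–saline 1:1:18. Photocell beam interruptions recorded over 10 min, at 5–15 min after dosing. Result given as % inhibition relative to the vehicle group.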

[9] = tested on: Mus musculus; assay: Hypothermic activity in Harlan ICR mouse assessed as change in rectal temperature at 91 umol/kg, iv at 30 mins; type: functional
In short: (§3)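 Male ICR mice, n = 6 per dose. Single probe dose iv in emulphor–ethanol–saline 1:1:18. Rectal temperature taken with a thermistor probe at 25 mm depth before dosing and at 30 min. Result given as change from pre-injection value (°C).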

[10] = tested on: Mus musculus; assay: Induction of catalepsy in iv dosed Harlan ICR mouse at 40 mins measured for 5 mins by ring immobility test; type: functional
[11] = tested on: Mus musculus; assay: Antinociceptive activity in Harlan ICR mouse assessed as latency to heat-induced tail flicking at 91 umol/kg, iv at 20 mins relative to control; type: functional
[12] = tested on: Mus musculus; assay: Locomotor activity in Harlan ICR mouse assessed as inhibition of activity level at 68 umol/kg, iv from 5 to 15 mins by spontaneous locomotor activity test relative to vehicle treated control; type: functional; in short: as §2
[13] = tested on: Mus musculus; assay: Antinociceptive activity in Harlan ICR mouse assessed as latency to heat-induced tail flicking at 68 umol/kg, iv at 20 mins relative to control; type: functional, organism-based
[14] = tested on: Mus musculus; assay: Locomotor activity in Harlan ICR mouse assessed as inhibition of activity level at 27 umol/kg, iv from 5 to 15 mins by spontaneous locomotor activity test relative to vehicle treated control; type: functional; in short: as §2
[15] = tested on: Mus musculus; assay: Antinociceptive activity in Harlan ICR mouse assessed as latency to heat-induced tail flicking at 27 umol/kg, iv at 20 mins relative to control; type: functional
[16] = tested on: Mus musculus; assay: Hypothermic activity in Harlan ICR mouse assessed as change in rectal temperature at 27 umol/kg, iv at 30 mins; type: functional; in short: as §3
[17] = tested on: Mus musculus; assay: Locomotor activity in Harlan ICR mouse assessed as inhibition of activity level at 6.9 umol/kg, iv from 5 to 15 mins by spontaneous locomotor activity test relative to vehicle treated control; type: functional
In short: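 Spontaneous activity in male ICR mice (18–25 g) after one iv tail-vein probe dose in 1:1:18 emulphor–ethanol–saline. Photocell beam interruptions (16 beams per chamber) recorded over 10 min, 5–15 min after dosing. Reported as % inhibition relative to the vehicle group. n = 6 per dose.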

[18] = tested on: Mus musculus; assay: Antinociceptive activity in Harlan ICR mouse assessed as latency to heat-induced tail flicking at 6.9 umol/kg, iv at 20 mins relative to control; type: functional
[19] = tested on: Mus musculus; assay: Hypothermic activity in Harlan ICR mouse assessed as change in rectal temperature at 6.9 umol/kg, iv at 30 mins; type: functional
In short: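 Male ICR mice, 18–25 g, dosed iv in the tail vein with a single probe dose in emulphor–ethanol–saline 1:1:18. Rectal thermistor probe inserted to 25 mm. Baseline read before injection and again at 30 min. Reported as the change from pre-injection temperature (Δ°C). n = 6 per dose.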

[20] = tested on: Mus musculus; assay: Induction of catalepsy in Harlan ICR mouse at 6.9 umol/kg, iv at 40 mins measured for 5 mins by ring immobility test; type: functional
In short: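 Ring test on male ICR mice given one probe dose iv (tail vein; 1:1:18 emulphor–ethanol–saline). At 40 min each mouse is placed on a 5.5 cm ring 16 cm high and scored over 5 min by blinded observers. Up to 5 escapes allowed; data dropped if escapes occur before 2.5 min. Immobility index = time motionless/300 s × 100. n = 6 per dose.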

[21] = tested on: Mus musculus; assay: Locomotor activity in Harlan ICR mouse assessed as inhibition of activity level at 80 umol/kg, iv from 5 to 15 mins by spontaneous locomotor activity test relative to vehicle treated control; type: functional; in short: as §2
[22] = tested on: Mus musculus; assay: Antinociceptive activity in Harlan ICR mouse assessed as latency to heat-induced tail flicking at 80 umol/kg, iv at 20 mins relative to control; type: functional
[23] = tested on: Mus musculus; assay: Hypothermic activity in Harlan ICR mouse assessed as change in rectal temperature at 80 umol/kg, iv at 30 mins; type: functional; in short: as §3
[24] = tested on: Mus musculus; assay: Induction of catalepsy in Harlan ICR mouse at 80 umol/kg, iv at 40 mins measured for 5 mins by ring immobility test; type: functional
In short: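 Male ICR mice given a single iv probe dose in emulphor–ethanol–saline 1:1:18. At 40 min placed on a 5.5 cm ring raised 16 cm and observed for 5 min by blinded raters. Up to 5 escapes allowed; mice escaping before 2.5 min excluded. Immobility index = time motionless / 300 s × 100.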

[25] = tested on: Mus musculus; assay: Locomotor activity in Harlan ICR mouse assessed as inhibition of activity level at 66 umol/kg, iv from 5 to 15 mins by spontaneous locomotor activity test relative to vehicle treated control; type: functional; in short: as §2
[26] = tested on: Mus musculus; assay: Antinociceptive activity in Harlan ICR mouse assessed as latency to heat-induced tail flicking at 66 umol/kg, iv at 20 mins relative to control; type: functional
[27] = tested on: Mus musculus; assay: Hypothermic activity in Harlan ICR mouse assessed as change in rectal temperature at 66 umol/kg, iv at 30 mins; type: functional; in short: as §3

Chain of Cannabinoid receptor 2 (P34972 whole entry): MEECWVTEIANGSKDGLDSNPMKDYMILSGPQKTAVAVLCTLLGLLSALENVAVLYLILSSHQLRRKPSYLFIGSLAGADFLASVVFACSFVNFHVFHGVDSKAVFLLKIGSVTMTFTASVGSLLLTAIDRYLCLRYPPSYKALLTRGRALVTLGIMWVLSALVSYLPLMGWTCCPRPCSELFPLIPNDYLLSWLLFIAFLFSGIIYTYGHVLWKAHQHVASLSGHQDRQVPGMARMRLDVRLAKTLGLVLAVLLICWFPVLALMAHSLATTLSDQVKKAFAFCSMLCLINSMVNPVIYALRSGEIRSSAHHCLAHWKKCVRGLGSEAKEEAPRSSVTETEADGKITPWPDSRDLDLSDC
Chain of Cannabinoid receptor 1 (P21554 whole entry): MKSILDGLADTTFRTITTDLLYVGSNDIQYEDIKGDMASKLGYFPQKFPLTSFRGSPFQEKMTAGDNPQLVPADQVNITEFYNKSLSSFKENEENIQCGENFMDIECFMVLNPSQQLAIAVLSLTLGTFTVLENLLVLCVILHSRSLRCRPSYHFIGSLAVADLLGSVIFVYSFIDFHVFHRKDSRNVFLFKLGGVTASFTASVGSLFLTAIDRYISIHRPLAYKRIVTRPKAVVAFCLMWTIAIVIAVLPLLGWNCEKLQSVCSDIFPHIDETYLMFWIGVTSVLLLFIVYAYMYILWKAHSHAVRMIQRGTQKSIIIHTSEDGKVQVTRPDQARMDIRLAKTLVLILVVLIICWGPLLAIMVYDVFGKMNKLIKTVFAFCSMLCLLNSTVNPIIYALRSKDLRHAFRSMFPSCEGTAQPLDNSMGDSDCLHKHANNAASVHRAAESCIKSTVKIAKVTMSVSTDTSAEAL

CCCn1cc(C(=O)c2ccc(I)c3ccccc23)c2ccccc21
Ki [1]: 140 nM
Ki [2]: 6.6 nM
Ratio Ki [3]: 21
inhibition in vivo at […] [4]: 10%
Activity [5]: 26%
Activity [6]: -1.7%
Activity [7]: 2%

CCCn1cc(C(=O)c2ccc(F)c3ccccc23)c2ccccc21
Ki [1]: 240 nM
Ki [2]: 33 nM
Ratio Ki [3]: 7
inhibition in vivo at 91 µmol/kg [8]: 67%
Activity [9]: -3.3%
Activity [10]: inactive
Activity [11]: 59%

CCCn1cc(C(=O)c2cccc3cccc(I)c23)c2ccccc21
Ki [1]: 2960 nM
Ki [2]: 152 nM
Ratio Ki [3]: 19
inhibition in vivo at 68 µmol/kg [12]: -25%
Activity [13]: inactive

CCCCCn1cc(C(=O)c2ccc(Cl)c3ccccc23)c2ccccc21
Ki [1]: 2.3 nM
Ki [2]: 2.8 nM
Ratio Ki [3]: 0.8
inhibition in vivo at 27 µmol/kg [14]: 82%
Activity [15]: 90%
Activity [16]: -4.9%

CCCCCn1c(C)c(C(=O)c2cccc3cccc(Br)c23)c2ccccc21
Ki [1]: 54 nM
Ki [2]: 10 nM
Ratio Ki [3]: 5.5
inhibition in vivo at 6.9 µmol/kg [17]: 79%
Activity [18]: 100%
Activity [19]: -3.7%
Activity [20]: 53%

CCCCCn1cc(C(=O)c2cccc3cccc(Cl)c23)c2ccccc21
Ki [1]: 23 nM
Ki [2]: 10 nM
Ratio Ki [3]: 2.3
inhibition in vivo at 80 µmol/kg [21]: 94%
Activity [22]: 100%
Activity [23]: -6.9%
Activity [24]: 92%

CCCn1c(C)c(C(=O)c2ccc(I)c3ccccc23)c2ccccc21
Ki [1]: 501 nM
Ki [2]: 20 nM
Ratio Ki [3]: 25
inhibition in vivo at 66 µmol/kg [25]: 74%
Activity [26]: 60%
Activity [27]: -3%
